Laboratory results taken from ChEMBL document CHEMBL5303300, “EUbOPEN Chemogenomics Library - Multiplex” (2023).
Several values for one entry are separate records, joined by “and”; a condition that tells them apart may be missing. Equal entries are not always repeated.

Tests used:
[1] = system: HEK-293T; experiment: Multiplex assay against HEK293T; format: toxicity, cell-based; conditions: human, number of replicates 2
Procedure, shortened: (§1)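 Tubulin, mitochondrial-mass and membrane-permeability phenotypes are per cents of healthy-nucleus cells. Cells were gated by CellPathfinder machine learning into Hoechst high-intensity objects or normal cells, normal cells into healthy, pyknosed or fragmented nuclei, and pyknosed cells into mitotic or apoptotic. Before that, live cells stained at seeding with Hoechst33342, BioTracker Green Microtubule Cytoskeleton Dye, MitoTracker Red and Annexin V Alexa Fluor 680 were imaged on a CQ1 microscope at 37°C and 5% CO2 after compound addition.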

[2] = system: Fibroblast; experiment: Multiplex assay against human fibroblast; format: toxicity, cell-based; conditions: number of replicates 2; procedure, shortened: as §1
[3] = 12 h, 1 µM, compound concentration 1 uM
[4] = 12 h, 10 µM, compound concentration 10 uM
[5] = 24 h, 1 µM, compound concentration 1 uM
[6] = 24 h, 10 µM, compound concentration 10 uM
[7] = 48 h, 1 µM, compound concentration 1 uM
[8] = 48 h, 10 µM, compound concentration 10 uM

Q: Which results are given for CCC(=O)O[C@@H](OP(=O)(CCCCc1ccccc1)CC(=O)N1C[C@H](C2CCCCC2)C[C@H]1C(=O)[O-])C(C)C.[Na+] (stereo not given in full)?
A: Population Apoptotic (%) [1, 3]: 44% and 35%; Population Fragmented Nuclei (%) [1, 3]: 2% and 1%; Population Healthy Nuclei (%) [1, 3]: 86% and 85%; Population Hoechst High Intensity Objects (%) [1, 3]: 5% and 6%; Population Membrane Permeable-Phenotype (%) [1, 3]: 3%; Population Mitochondria Different-Phenotype (%) [1, 3]: 17% and 15%; Population Mitotic Cells (%) [1, 3]: 55% and 64%; Population Normal (%) [1, 3]: 94% and 93%; Population Pyknosed Nuclei (%) [1, 3]: 11% and 12%; Population Tubulin-Different-Phenotype (%) [1, 3]: 46% and 44%; Total Cell Count [1, 3]: 721 and 624; Population Apoptotic (%) [1, 4]: 28% and 35%; Population Fragmented Nuclei (%) [1, 4]: 2% and 3%; Population Healthy Nuclei (%) [1, 4]: 84% and 86%; Population Hoechst High Intensity Objects (%) [1, 4]: 5% and 6%; Population Membrane Permeable-Phenotype (%) [1, 4]: 1% and 3%; Population Mitochondria Different-Phenotype (%) [1, 4]: 13%; Population Mitotic Cells (%) [1, 4]: 71% and 64%; Population Normal (%) [1, 4]: 94% and 93%; Population Pyknosed Nuclei (%) [1, 4]: 12% and 10%; Population Tubulin-Different-Phenotype (%) [1, 4]: 51% and 50%; Total Cell Count [1, 4]: 743 and 727; Population Apoptotic (%) [1, 5]: 40% and 41%; Population Fragmented Nuclei (%) [1, 5]: 5% and 3%; Population Healthy Nuclei (%) [1, 5]: 86% and 88%; Population Hoechst High Intensity Objects (%) [1, 5]: 7% and 8%; Population Membrane Permeable-Phenotype (%) [1, 5]: 3%; Population Mitochondria Different-Phenotype (%) [1, 5]: 4% and 5%; Population Mitotic Cells (%) [1, 5]: 59% and 58%; Population Normal (%) [1, 5]: 92% and 91%; Population Pyknosed Nuclei (%) [1, 5]: 7% and 8%; Population Tubulin-Different-Phenotype (%) [1, 5]: 26% and 30%; Total Cell Count [1, 5]: 1141 and 899; Population Apoptotic (%) [1, 6]: 18% and 31%; Population Fragmented Nuclei (%) [1, 6]: 3% and 4%; Population Healthy Nuclei (%) [1, 6]: 89% and 88%; Population Hoechst High Intensity Objects (%) [1, 6]: 6% and 9%; Population Membrane Permeable-Phenotype (%) [1, 6]: 3% and 2%; Population Mitochondria Different-Phenotype (%) [1, 6]: 2% and 3%; Population Mitotic Cells (%) [1, 6]: 81% and 68%; Population Normal (%) [1, 6]: 93% and 90%; Population Pyknosed Nuclei (%) [1, 6]: 7% and 6%; Population Tubulin-Different-Phenotype (%) [1, 6]: 28% and 31%; Total Cell Count [1, 6]: 1219 and 1091; Population Apoptotic (%) [1, 7]: 22% and 18%; Population Fragmented Nuclei (%) [1, 7]: 12% and 7%; Population Healthy Nuclei (%) [1, 7]: 84% and 88%; Population Hoechst High Intensity Objects (%) [1, 7]: 9% and 11%; Population Membrane Permeable-Phenotype (%) [1, 7]: 5% and 4%; Population Mitochondria Different-Phenotype (%) [1, 7]: 0% and 1%; Population Mitotic Cells (%) [1, 7]: 77% and 81%; Population Normal (%) [1, 7]: 90% and 88%; Population Pyknosed Nuclei (%) [1, 7]: 2% and 3%; Population Tubulin-Different-Phenotype (%) [1, 7]: 10% and 14%; Total Cell Count [1, 7]: 2926 and 1957; Population Apoptotic (%) [1, 8]: 5% and 13%; Population Fragmented Nuclei (%) [1, 8]: 14% and 8%; Population Healthy Nuclei (%) [1, 8]: 82% and 87%; Population Hoechst High Intensity Objects (%) [1, 8]: 10% and 11%; Population Membrane Permeable-Phenotype (%) [1, 8]: 4% and 3%; Population Mitochondria Different-Phenotype (%) [1, 8]: 0%; Population Mitotic Cells (%) [1, 8]: 94% and 86%; Population Normal (%) [1, 8]: 89% and 88%; Population Pyknosed Nuclei (%) [1, 8]: 2% and 4%; Population Tubulin-Different-Phenotype (%) [1, 8]: 12% and 17%; Total Cell Count [1, 8]: 3198 and 2304; Population Apoptotic (%) [2, 3]: 42% and 43%; Population Fragmented Nuclei (%) [2, 3]: 7% and 8%; Population Healthy Nuclei (%) [2, 3]: 69% and 71%; Population Hoechst High Intensity Objects (%) [2, 3]: 0%; Population Membrane Permeable-Phenotype (%) [2, 3]: 9% and 2%; Population Mitochondria Different-Phenotype (%) [2, 3]: 0% and 2%; Population Mitotic Cells (%) [2, 3]: 57% and 56%; Population Normal (%) [2, 3]: 99%; Population Pyknosed Nuclei (%) [2, 3]: 22% and 19%; Population Tubulin-Different-Phenotype (%) [2, 3]: 11% and 9%; Total Cell Count [2, 3]: 189 and 198; Population Fragmented Nuclei (%) [2, 4]: 6% and 13%; Population Healthy Nuclei (%) [2, 4]: 76% and 70%; Population Hoechst High Intensity Objects (%) [2, 4]: 0%; Population Membrane Permeable-Phenotype (%) [2, 4]: 5% and 2%; Population Mitochondria Different-Phenotype (%) [2, 4]: 0%; Population Mitotic Cells (%) [2, 4]: 45% and 82%; Population Normal (%) [2, 4]: 100%; Population Pyknosed Nuclei (%) [2, 4]: 16% and 15%; Population Tubulin-Different-Phenotype (%) [2, 4]: 10% and 5%; Total Cell Count [2, 4]: 207 and 226; Population Apoptotic (%) [2, 5]: 50% and 45%; Population Fragmented Nuclei (%) [2, 5]: 6% and 14%; Population Healthy Nuclei (%) [2, 5]: 73% and 64%
